The list is not random: actives were taken first. Their share in the collection is about 3%.
5HT1E antag: antagonists of human 5-HT1E serotonin receptor; hit rate 0.99% among 65,000; CHO 5-HT1E Ga15 NFAT-bla reporter, FRET, antagonist; AID 571; P28566; inhibition, % at 6 µM;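 active = inhibition above a set limit, the mean inhibition across every tested compound plus 3 SD, cut at about 29% in these data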;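 note: signal is the 460 over 535 nm emission ratio of beta-lactamase substrate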
5HT1a antag: blocks the human serotonin 5-HT1a receptor. CHO 5-HT1a Ga15 NFAT-bla reporter, antagonist mode. inhibition, % at 10 µM. hit rate 0.68% among 62,000;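 active = inhibition above the mean of all tested compounds plus 3 SD, cut at about 43% in these data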;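 note: receptor stimulated by 5-CT agonist at 100 nM near EC80; beta-lactamase reporter measured by ratiometric fluorescence of a cleavable substrate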
Target sequence (P08908 whole entry, looked up): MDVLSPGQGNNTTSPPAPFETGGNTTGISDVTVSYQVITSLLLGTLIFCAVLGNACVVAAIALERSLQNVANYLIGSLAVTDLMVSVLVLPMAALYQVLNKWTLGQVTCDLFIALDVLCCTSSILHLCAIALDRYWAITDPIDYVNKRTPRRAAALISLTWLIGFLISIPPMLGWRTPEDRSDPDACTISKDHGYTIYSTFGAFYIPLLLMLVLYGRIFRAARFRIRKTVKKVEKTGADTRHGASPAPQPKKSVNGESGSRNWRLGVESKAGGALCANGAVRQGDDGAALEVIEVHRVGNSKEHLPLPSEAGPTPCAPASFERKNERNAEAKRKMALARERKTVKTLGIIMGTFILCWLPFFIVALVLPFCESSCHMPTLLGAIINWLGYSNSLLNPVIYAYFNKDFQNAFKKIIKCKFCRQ
5HT1a ag: activates the human 5-HT1a serotonin receptor; P08908; activation, % at 10 µM; hit rate 0.56% among 65,000; AID 567; CHO 5-HT1a Ga15 NFAT-bla reporter, FRET ratio; 0% basal, 100% maximal reference agonist;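 active = activation above the screen-wide mean activation plus 3 SD, cut at about 19% in these data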
5HT1E ag: activates the human 5-HT1E serotonin receptor; P28566; hit rate 0.69% among 65,000; activation, % at 6 µM; CHO 5-HT1E Ga15 NFAT-bla reporter, FRET; 0% DMSO wells, 100% control agonist wells;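 active = activation above a set limit, the screen-wide mean activation plus 3 SD, cut at about 8.5% in these data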
S1P1 ag pot: agonists and agonism potentiators of human S1P1 receptor; P21453; S1P1 CRE-bla cells, forskolin, beta-lactamase FRET, potentiator mode; S1P1 agonist co-added at EC20, 2 nM; 100% = saturating reference agonist, 0% = basal; activation, % at 9.5 µM; hit rate 0.57% among 56,000;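 active = activation above a cutoff set at the mean activation of all tested compounds plus 3 SD, cut at about 54% in these data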;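 note: forskolin at 4 µM as EC80 and the EC20 agonist is SEW2871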
S1P3 agonist: activates the human S1P3 receptor. activation, % at 4.5 µM. S1P3 NFAT-BLA reporter cells, agonism, FRET ratio; relative to 1 µM S1P, basal subtracted. AID 373. Q99500. hit rate 0.1% among 60,000;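 active = activation above the screen-wide mean plus 3 SD, cut at about 4.5% in these data, passing the limit was not always enough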
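Benchmarks: high control 1 µM S1P / System: stable CHO line with human S1P3, Gα16, NFAT-BLA reporter / Dosing: single compound concentration, 4.5 µM final / Timing: 4 h compound at 37 °C, 2 h substrate at RT / Measured by: FRET β-lactamase substrate fluorescence, excitation 405 nm, 460/535 nm emission ratio, background-subtracted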
Numbers stand for hits; . = inactive; / = no result shown.

SMILES	5HT1E antag	5HT1a antag	5HT1a ag	5HT1E ag	S1P1 ag pot	S1P3 agonist
COc1cc(-c2nn3c(Cc4ccccc4)nnc3s2)cc(OC)c1OC	31	.	.	.	/	.
CN(C)c1nc(N)nc(CSc2n[nH]c(-c3ccccc3)n2)n1	29.7	.	.	.	.	.
Cc1cc(=O)oc2cc(OCC(O)CN3CCN(c4ccc(F)cc4)CC3)ccc12 (configuration not stated)	.	.	.	.	/	/
CC1CN(CCC(=O)Nc2ccc3c(c2)OCO3)CC(C)O1 (configuration not stated)	.	.	.	.	/	/
C[N+]1=C2CCCCCN2C(O)(c2ccccc2)C1 (configuration not stated)	.	.	20.0	51.0	.	.
CCOC(=O)C(C)c1nn(C)c(=O)c2ccccc12 (configuration not stated)	.	.	.	.	/	.
COc1ccc(CCNC(=O)c2cc3ccccn3n2)c(OC)c1OC	.	.	.	.	.	.
CCCCN(C)CCNC(=O)Cn1ncc2c(=O)oc3ccc(C)cc3c21	.	.	.	10	.	.
CC(NS(=O)(=O)c1ccccc1)C(=O)Nc1nccs1 (configuration not stated)	.	.	267.5	.	.	.
CCC(C)c1ccc2oc(-c3ccc(NC(=O)Cn4cnc5c(=O)n(C)c(=O)n(C)c54)cc3)nc2c1 (configuration not stated)	.	.	.	.	110.8	.
CSc1nc(-c2ccco2)cc(-c2ccccc2)c1C#N	.	.	.	.	.	.
CCOC(=O)C1CCCN(C(=O)c2cc3nc(-c4cccc(OC)c4)cc(C(F)(F)F)n3n2)C1 (configuration not stated)	35.1	.	.	.	/	.
O=C(Nc1ccc(N2CCOCC2)c(Cl)c1)c1cccc(F)c1	.	.	.	.	88.2	.
COc1ccc(-c2ccc(SCC(=O)N3CCCC3)nn2)cc1OC	30.4	.	.	.	.	.
COc1ccc(Cl)cc1NC(=O)CSc1nnc(-c2ccncc2)n1CC1CCCO1 (configuration not stated)	.	.	.	.	.	.
COc1ccc(NC(=O)c2cc(-c3cccs3)on2)cc1OC	.	.	.	.	56.4	.
CCOC(=O)N1CCN(C(=O)CSc2nnc(C3COc4ccccc4O3)o2)CC1 (configuration not stated)	.	.	77.7	.	.	.
COc1ccc(C(=O)COC(=O)CCN=C2NS(=O)(=O)c3ccccc32)cc1OC	.	.	.	19.5	.	.
COc1cc2c(cc1OC)-c1cc(NC3CCCCC3)nc(=O)n1CC2	36.1	.	.	.	.	.
O=C(O)C1CCCCC1C(=O)NCCc1c[nH]c2ccccc12 (configuration not stated)	.	.	22	99	.	.
Cc1ccc(C)c(N2CCN(C(=O)C3CCN(S(=O)(=O)c4cccc5nsnc45)CC3)CC2)c1	.	.	.	.	.	.
COc1ccc(-c2nc(-c3cccc(C(F)(F)F)c3)no2)cc1OC	.	.	.	.	75	.
O=C(O)CN1C(=O)Nc2ccc(Br)cc2C1c1ccccc1 (configuration not stated)	32.3	.	.	.	/	/
CC(C)c1nc(N2CCOCC2)c(C#N)c2c1CCCC2	.	.	.	.	/	.
Oc1c(C(Nc2nc3ccccc3s2)c2ccco2)ccc2cccnc12 (configuration not stated)	34.5	61.6	.	.	.	.
SMILES	5HT1E antag	5HT1a antag	5HT1a ag	5HT1E ag	S1P1 ag pot	S1P3 agonist
OCCN1CCN(CC(O)COc2ccc3c(c2)OCO3)CC1 (configuration not stated)	.	.	.	16.3	.	.
CCOc1ccc(-c2noc(-c3cccnc3)n2)cc1OC	.	.	.	.	114.0	.
CC1(C)CC(=O)C(/C=N/n2cnc3ccccc3c2=O)=C(O)C1	.	.	.	.	.	.
Cc1c(C(=O)O)c2cc(O)ccc2n1-c1ccccc1	.	.	.	.	.	.
O=C1CN(C(=O)c2ccc(Br)o2)C(c2ccccc2)c2cc(Br)ccc2N1 (configuration not stated)	.	.	.	.	.	.
CCCn1c(SCC(=O)NC(C)(C)C)nnc1C(C)C	.	.	.	.	.	.
COc1ccc(-c2cc(C(F)(F)F)nc(NCc3ccco3)n2)cc1OC	.	.	.	.	/	/
COc1ccccc1-c1nc(-c2cccc(C)c2)no1	.	.	.	.	99	.
CCOC(=O)c1ccc(N=c2sc(C(=O)OC)cc(=O)n2C2CC2)cc1	.	.	.	.	.	.
O=C(Nc1cccc(S(=O)(=O)C(F)F)c1)c1ccc(S(=O)(=O)N2CCOCC2)cc1	.	.	.	.	.	.
CCOC(=O)c1cc2ccc(OC(=O)c3ccco3)cc2oc1=O	.	.	296	81	.	28
N#Cc1c(N)nc(SCc2ccncc2)c(C#N)c1-c1cccs1	42.6	.	.	.	.	.
COc1ccc(C(c2nnnn2CC2CCCO2)N2CCN(c3cccc(C)c3C)CC2)cc1 (configuration not stated)	.	.	.	.	.	.
CC1(C)CC(CC(=O)O)(c2ccccc2)CCO1 (configuration not stated)	.	.	.	.	.	.
CC(C)Nc1nc(-c2ccccc2)nc(-n2ccnc2)n1	30.3	.	.	.	.	.
O=C(Nc1nc2ccccc2n1Cc1ccccc1)c1ccco1	.	60	.	.	.	.
CCn1c(NC(=O)c2cccs2)c(-c2cccs2)c(=O)c2ccccc21	.	.	.	.	.	.
O=C(CCc1nc(-c2ccccc2F)no1)NCCc1ccccc1Cl	.	.	.	15	.	.
O=c1nc(-c2ccccc2)n(-c2ccccc2)c2ncccc12	.	.	.	.	.	.
O=C(Nc1ccc(N2CCOCC2)c(Cl)c1)c1c(F)c(F)c(F)c(F)c1F	.	.	.	.	/	.
COc1ccc2c(c1OC)C(=O)N(C(C)C(=O)O)C2=O (configuration not stated)	.	.	.	.	.	.
Cc1cc(C(=O)Nc2c(F)cc(F)cc2Br)no1	.	.	.	.	.	.
COc1ccc(OC)c(NC(=O)C2C3CCC(O3)C2C(=O)O)c1 (configuration not stated)	.	.	.	.	.	.
O=C(NCc1ccccc1)N1CCN(c2ccccc2F)CC1	.	.	.	.	.	.
O=c1c2ccccc2n(Cc2cccc(F)c2)c(=O)n1C1CCCC1	.	.	.	.	.	.
CC(C)COP(=O)(c1ccc(N(C)C)cc1)C(O)c1ccccc1F (configuration not stated)	.	.	.	.	.	.
O=C(NCCc1c[nH]c2ccccc12)C1CCN(c2nnc(N3CCCC3=O)s2)CC1	.	.	.	46	.	.
O=C(COC(=O)c1ccccc1S(=O)(=O)N1CCCCC1)NCC(F)(F)F	29.2	.	.	.	.	.
CCCC(=O)Nc1cccc(NC(=O)c2ccc3c(c2)OCO3)c1	.	.	.	14	.	.
